# From ChEMBL document CHEMBL4145669 (J Med Chem, 2018)
# Square brackets hold non-standard residues; d marks the D form. Peptide text beside a SMILES is read from it. hPhe = N[C@@H](CCc1ccccc1)C(=O)O; Nle = CCCC[C@H](N)C(=O)O
# Assays:
# [1] = molecular target: Melanocyte-stimulating hormone receptor (Mus musculus, UniProt Q01727); assay: Agonist activity at mouse MC1R expressed in HEK293 cells incubated for 2 hrs by AlphaScreen cAMP assay; assay type: functional, cell-based
# In short: (§1)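 HEK293 cells stably expressing mouse MC1R, about 90% confluent, were detached with Versene and suspended at 10,000 cells/μL in stimulation buffer (HBSS, 0.5 mM IBMX, 5 mM HEPES, 0.1% BSA, pH 7.4) with anti-cAMP acceptor beads. Compound was added for 2 h at room temperature in the dark, then donor beads/biotinylated cAMP in lysis buffer for 2 h, followed by AlphaScreen read. Doses went up to 100 μM in duplicate wells, ≥3 experiments. EC50 came from nonlinear regression, with efficacy as a percent of NDP-MSH.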
# [2] = molecular target: Melanocyte-stimulating hormone receptor (Mus musculus) (UniProt Q01727); assay: Agonist activity at mouse MC1R expressed in HEK293 cells at 100 uM incubated for 2 hrs by AlphaScreen cAMP assay relative to NDP-MSH; assay type: functional, cell-based; in short: as §1
# Chain of Melanocyte-stimulating hormone receptor (Mus musculus) (Q01727 whole entry, looked up): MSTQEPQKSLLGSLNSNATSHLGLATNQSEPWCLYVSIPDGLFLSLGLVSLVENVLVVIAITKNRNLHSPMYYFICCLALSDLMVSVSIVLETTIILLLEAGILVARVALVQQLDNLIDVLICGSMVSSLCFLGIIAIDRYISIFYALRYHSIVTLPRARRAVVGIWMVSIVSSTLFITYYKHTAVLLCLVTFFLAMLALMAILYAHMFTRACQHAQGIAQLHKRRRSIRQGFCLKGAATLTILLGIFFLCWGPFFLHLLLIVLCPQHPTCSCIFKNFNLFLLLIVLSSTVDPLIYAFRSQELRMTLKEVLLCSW
# Melanocortin receptor 5 = Melanocortin receptor 5 (Mus musculus, UniProt P41149); assay: Inverse agonist activity at mouse MC5R expressed in HEK293 cells incubated for 2 hrs by AlphaScreen cAMP assay; assay type: functional, cell-based
# Chain of Melanocortin receptor 5 (P41149 whole entry): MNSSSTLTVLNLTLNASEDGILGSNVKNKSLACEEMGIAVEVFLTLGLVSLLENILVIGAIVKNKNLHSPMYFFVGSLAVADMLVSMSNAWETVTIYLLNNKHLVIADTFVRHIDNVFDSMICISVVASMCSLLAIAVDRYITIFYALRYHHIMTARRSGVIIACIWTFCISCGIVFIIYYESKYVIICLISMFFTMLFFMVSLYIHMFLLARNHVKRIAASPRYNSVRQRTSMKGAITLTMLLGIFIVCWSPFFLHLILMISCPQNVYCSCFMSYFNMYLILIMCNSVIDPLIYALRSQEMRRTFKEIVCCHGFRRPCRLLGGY
# In short: (§2)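 In the mouse MC5R HEK293 stable line, cells in IBMX-containing stimulation buffer with anti-cAMP acceptor beads were exposed to compound at up to 100 μM for 2 h at room temperature in the dark. Donor beads/biotinylated cAMP were then added for 2 h before AlphaScreen reading. Signal was normalized to basal response to give a percent difference from basal. Duplicate wells, ≥3 independent experiments.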
# [3] = molecular target: Melanocortin receptor 5 (Mus musculus) (UniProt P41149); assay: Inverse agonist activity at mouse MC5R expressed in HEK293 cells at 100 uM incubated for 2 hrs by AlphaScreen cAMP assay; assay type: functional, cell-based; in short: as §2
# Chain of Melanocortin receptor 5 (Mus musculus) (P41149 whole entry): as above
# [4] = molecular target: Melanocortin receptor 3 (Mus musculus) (UniProt P33033); assay: Agonist activity at mouse MC3R expressed in HEK293 cells at 100 uM incubated for 2 hrs by AlphaScreen cAMP assay relative to untreated control; assay type: functional, cell-based
# Chain of Melanocortin receptor 3 (Mus musculus) (P33033 whole entry): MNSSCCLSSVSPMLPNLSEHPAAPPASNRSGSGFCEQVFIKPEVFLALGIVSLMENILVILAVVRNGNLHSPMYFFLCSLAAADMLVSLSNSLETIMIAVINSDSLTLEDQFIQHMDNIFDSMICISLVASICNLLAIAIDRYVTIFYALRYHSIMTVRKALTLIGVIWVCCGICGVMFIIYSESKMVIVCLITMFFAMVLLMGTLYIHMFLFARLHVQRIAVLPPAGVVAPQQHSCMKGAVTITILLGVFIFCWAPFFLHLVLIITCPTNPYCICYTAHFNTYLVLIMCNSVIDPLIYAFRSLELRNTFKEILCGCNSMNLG
# [5] = molecular target: Melanocortin receptor 4 (Mus musculus) (UniProt P56450); assay: Agonist activity at mouse MC4R expressed in HEK293 cells at 100 uM incubated for 2 hrs by AlphaScreen cAMP assay relative to untreated control; assay type: functional, cell-based
# Chain of Melanocortin receptor 4 (Mus musculus) (P56450 whole entry): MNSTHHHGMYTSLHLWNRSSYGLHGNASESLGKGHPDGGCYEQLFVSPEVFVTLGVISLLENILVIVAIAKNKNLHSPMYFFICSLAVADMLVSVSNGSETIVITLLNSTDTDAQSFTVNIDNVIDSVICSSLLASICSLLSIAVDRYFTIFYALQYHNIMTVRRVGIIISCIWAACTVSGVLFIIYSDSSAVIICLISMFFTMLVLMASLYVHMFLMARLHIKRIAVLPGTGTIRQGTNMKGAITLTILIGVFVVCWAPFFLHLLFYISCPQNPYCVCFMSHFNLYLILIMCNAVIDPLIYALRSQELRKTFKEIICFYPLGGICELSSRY
# Melanocortin receptor 3 = Melanocortin receptor 3 (Mus musculus, UniProt P33033); assay: Antagonist activity at mouse MC3R expressed in HEK293 cells assessed as reduction in NDP-MSH-induced response incubated for 2 hrs by AlphaScreen cAMP assay based Schild analysis; assay type: functional, cell-based; conditions: read-out: pA2 (converted)
# Chain of Melanocortin receptor 3 (P33033 whole entry): as the sequence (P33033 whole entry) above
# Melanocortin receptor 4 = Melanocortin receptor 4 (Mus musculus, UniProt P56450); assay: Antagonist activity at mouse MC4R expressed in HEK293 cells assessed as reduction in NDP-MSH-induced response incubated for 2 hrs by AlphaScreen cAMP assay based Schild analysis; assay type: functional, cell-based; conditions: read-out: pA2 (converted)
# Chain of Melanocortin receptor 4 (P56450 whole entry): as the sequence (P56450 whole entry) above
# Mus musculus = species on record: Mus musculus; assay: Selectivity index, ratio of pA2 for antagonist activity at mouse MC3R expressed in HEK293 cells to pA2 for antagonist activity at mouse MC4R expressed in HEK293 cells; assay type: cell-based
# [6] = molecular target: Melanocyte-stimulating hormone receptor (Mus musculus) (UniProt Q01727); assay: Agonist activity at mouse MC1R expressed in HEK293 cells incubated for 2 hrs by AlphaScreen cAMP assay relative to NDP-MSH; assay type: functional, cell-based; in short: as §1
# Chain of Melanocyte-stimulating hormone receptor (Q01727 whole entry): as the sequence (Q01727 whole entry, looked up) above
Structure (SMILES),EC50 [1],Activity [2],EC50 (Melanocortin receptor 5),Activity [3],Activity [4],Activity [5],Kb (Melanocortin receptor 3),Kb (Melanocortin receptor 4),Ratio (Mus musculus),Activity [6]
CCCC[C@@H]1NC(=O)[C@H](C)NC(=O)[C@H](CCCNC(=N)N)NC(=O)[C@H](Cc2ccccc2)NC(=O)[C@H](Cc2ccccc2)NC(=O)[C@H](CCCNC(=N)N)NC(=O)[C@@H]2CCCN2C(=O)[C@H]2CCCN2C1=O (cyclo(RFFRA[Nle][dP]P)),> 100 µM,< 20%,> 100 µM,< 20%,< 20%,< 20%,0.0316 µM,0.000794 µM,46,
CCCC[C@@H]1NC(=O)[C@H](C)NC(=O)[C@H](CCCNC(=N)N)NC(=O)[C@H](CCc2ccccc2)NC(=O)[C@H](Cc2ccccc2)NC(=O)[C@H](CCCNC(=N)N)NC(=O)[C@@H]2CCCN2C(=O)[C@H]2CCCN2C1=O (cyclo(RF[hPhe]RA[Nle][dP]P)),> 100 µM,< 20%,> 100 µM,< 20%,< 20%,< 20%,0.0316 µM,0.00158 µM,19,
N=C(N)NCCC[C@@H]1NC(=O)[C@@H]2CCCN2C(=O)[C@H]2CCCN2C(=O)[C@H](Cc2ccccc2)NC(=O)[C@H](CO)NC(=O)[C@H](CC(N)=O)NC(=O)[C@H](CCc2ccccc2)NC(=O)[C@H](Cc2ccccc2)NC1=O,,40%,> 100 µM,< 20%,< 20%,< 20%,0.316 µM,0.00251 µM,130,
N=C(N)NCCC[C@@H]1NC(=O)[C@@H]2CCCN2C(=O)[C@H]2CCCN2C(=O)[C@H](Cc2ccccc2)NC(=O)[C@H](CO)NC(=O)[C@H](CN)NC(=O)[C@H](Cc2ccccc2)NC(=O)[C@H](Cc2ccccc2)NC1=O,0.6 µM,,> 100 µM,< 20%,< 20%,< 20%,0.158 µM,0.000794 µM,170,85%
CCCC[C@@H]1NC(=O)[C@H](C)NC(=O)[C@H](CC(N)=O)NC(=O)[C@H](CCc2ccccc2)NC(=O)[C@H](Cc2ccccc2)NC(=O)[C@H](CCCNC(=N)N)NC(=O)[C@@H]2CCCN2C(=O)[C@H]2CCCN2C1=O,> 100 µM,< 20%,> 100 µM,< 20%,< 20%,< 20%,0.631 µM,0.00251 µM,250,
CCCC[C@@H]1NC(=O)[C@H](CO)NC(=O)[C@H](CC(N)=O)NC(=O)[C@H](Cc2ccccc2)NC(=O)[C@H](Cc2ccccc2)NC(=O)[C@H](CCCNC(=N)N)NC(=O)[C@@H]2CCCN2C(=O)[C@H]2CCCN2C1=O (cyclo(RFFNS[Nle][dP]P)),2.6 µM,,,-35%,< 20%,< 20%,0.251 µM,0.00316 µM,79,75%
N=C(N)NCCC[C@@H]1NC(=O)[C@H](CCc2ccccc2)NC(=O)[C@H](Cc2ccccc2)NC(=O)[C@H](CCCNC(=N)N)NC(=O)[C@@H]2CCCN2C(=O)[C@H]2CCCN2C(=O)[C@H](Cc2ccccc2)NC(=O)[C@H](CO)NC1=O (cyclo(RF[hPhe]RSF[dP]P)),,30%,> 100 µM,< 20%,< 20%,< 20%,0.02 µM,0.00158 µM,13,
C[C@@H]1NC(=O)[C@H](CN)NC(=O)[C@H](CCc2ccccc2)NC(=O)[C@H](Cc2ccccc2)NC(=O)[C@H](CCCNC(=N)N)NC(=O)[C@@H]2CCCN2C(=O)[C@H]2CCCN2C(=O)[C@H](Cc2ccccc2)NC1=O,0.56 µM,,> 100 µM,< 20%,< 20%,< 20%,0.0794 µM,0.000794 µM,100,70%
N=C(N)NCCC[C@@H]1NC(=O)[C@@H]2CCCN2C(=O)[C@H]2CCCN2C(=O)[C@H](Cc2ccccc2)NC(=O)[C@H](CO)NC(=O)[C@H](CN)NC(=O)[C@H](CCc2ccccc2)NC(=O)[C@H](Cc2ccccc2)NC1=O,,40%,> 100 µM,< 20%,< 20%,< 20%,0.0631 µM,0.000631 µM,120,
